Bioassay records from PubChem BioAssay.
Shown is part of a subset that was picked to be rich in hits.
CTSL1 counter: blocks F. hepatica cathepsin L1 in PFM18AAP counter-screen | recombinant F. hepatica cathepsin L1, Z-Leu-Arg-MCA fluorescence | inhibition, % at 5.96 µM | 300,000 compounds, 0.49% hits | AID 1906;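 active = inhibition above the mean of all tested compounds plus 3 SD, set per screening campaign, cut at about 17% in these data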;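 also: 0% = plate median of test compound wells and 100% = 1 µM Z-Phe-Ala-diazomethylketone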
UPR CHOP act: apoptotic UPR (CHOP) activation; 330,000 compounds, 0.34% hits; CHO-CHOP luciferase reporter, luminescence; percent of tunicamycin response over DMSO baseline; activation, % at 10 µM;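 active = at 10 µM dose, activation of 40% or more, normalized to positive control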;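 also: 100% = tunicamycin at 10 µg/mL and 0% = DMSO alone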
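System: CHO-CHOP luciferase reporter cell line | Buffer or medium: F12 medium containing 10% fetal bovine serum | Doses: One dose, 10 µM in 0.5% DMSO | Times: 6 h compound exposure at 37 °C after overnight seeding | Signal: Luciferase luminescence | Read-out: % activation vs tunicamycin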
UCH37 DUB inh: human UCH37 deubiquitinating enzyme inhibition; inhibition, % (test concentration not listed); purified proteasome/UCH37, Ub-AMC cleavage fluorescence; 330,000 compounds, 0.33% hits; Q9Y5K5; AID 588478;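 active = mean inhibition over replicate wells above about 20%, limit read from the data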;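 also: 0% = compound-free wells with enzyme and 100% = wells lacking proteasome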
Target sequence (Q9Y5K5 whole entry, looked up): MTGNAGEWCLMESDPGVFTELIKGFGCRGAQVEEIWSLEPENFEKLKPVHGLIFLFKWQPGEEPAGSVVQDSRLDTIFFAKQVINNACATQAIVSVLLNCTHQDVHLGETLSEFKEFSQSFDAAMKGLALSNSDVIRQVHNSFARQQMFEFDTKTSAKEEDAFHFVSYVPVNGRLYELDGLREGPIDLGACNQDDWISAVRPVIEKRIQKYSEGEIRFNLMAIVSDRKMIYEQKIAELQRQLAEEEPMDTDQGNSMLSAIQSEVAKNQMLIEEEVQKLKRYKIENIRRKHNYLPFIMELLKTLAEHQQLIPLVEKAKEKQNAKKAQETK
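System: Proteasome-associated human UCH37 deubiquitinase; Input: 0.15 nM proteasome in added enzyme buffer; Also added: Ub-AMC substrate from 1 µM stock; Incubation: 30 min compound-proteasome preincubation then 25 min substrate reaction, room temperature; Detection: fluorescence, ex 355 nm, em 460 nm; Read-out: % inhibition of Ub-AMC cleavage fluorescence; Benchmarks: no-proteasome and no-compound wells.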
UPR XBP1 act: adaptive UPR (XBP1) activation. CHO-XBP1 luciferase reporter, IRE1-XBP1 UPR activation, luminescence; percent of tunicamycin response, DMSO as zero. 330,000 compounds, 0.33% hits. activation, % at 20 µM;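 active = versus positive control, 20 µM dose yields 30% or more activation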;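 also: 100% = tunicamycin at 10 µg/mL and 0% = DMSO only wells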
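assay system = CHO-XBP1 luciferase reporter cells | amount = 1000 cells/well | buffer or medium = F12 plus 10% FBS | compound dosing = single point, 20 µM final compound, 1% DMSO | incubation = 16-18 h cell attachment at 37 °C, then 6 h compound exposure | detection = Steady-Glo luminescence read | controls = tunicamycin 10 µg/mL and vehicle-only wells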
CHOP inhibitor: blocks CHOP induction under ER stress | inhibition, % at 10 µM | CHO-K1 CHOP-promoter luciferase, tunicamycin-induced, 15-18 h | 220,000 compounds, 3.8% hits;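 active = compounds that reduced the stress-induced luciferase reporter signal by more than about 70% of percent inhibition, limit read from the data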;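 also: 0% = tunicamycin plus vehicle and 100% = wells without tunicamycin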
CHOP confirm: confirmation of CHOP induction inhibitors. shares compounds with CHOP inhibitor. CHO-CHOP promoter luciferase reporter, tunicamycin-induced, luminescence. inhibition, % at 10 µM. 2,100 compounds, 45% hits;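 active = mean of three repeat readings of reporter signal inhibition above a set limit, cut at about 70% in these data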;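 also: 0% = tunicamycin plus vehicle and 100% = wells lacking tunicamycin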
Active calls of the source: *; . = no result given.

SMILES	CTSL1 counter	UPR CHOP act	UCH37 DUB inh	UPR XBP1 act	CHOP inhibitor	CHOP confirm
COc1ccc(/C=C(\C#N)c2nc3ccc(C)cc3[nH]2)cc1Oc1ccc(C(F)(F)F)cc1[N+](=O)[O-]	-2	9	3	14	102*	58
Cc1nc(Nc2ccc(F)cc2)[nH]c(=O)c1CCC(C)C	3	-1	5	-2	104*	107*
Cc1ccc(NC2=C/C(=N\S(=O)(=O)c3cccs3)c3ccccc3C2=O)c(C)c1	88*	-4	65*	-3	.	119*
O=S(=O)(c1ccc(NC(=S)NN=Cc2cccc(Oc3ccccc3)c2)cc1)N1CCOCC1	.	.	2	.	.	.
COc1cccc(-c2nc3ccccc3c(=O)o2)c1	2	3	-4	17	26	.
CC(=NOCON=C(C)c1ccccc1)c1ccccc1	.	.	-1	.	.	.
CC(=NO)C(C)(C)NC(=O)Nc1ccc(Cl)cc1	.	.	4	.	.	.
CC1=C(C(=O)Nc2ccc(C)cc2C)C(c2cccc(Cl)c2)n2nc(C(=O)OC(C)C)nc2N1 (stereo unspecified)	-1	1	3	-4	106*	118*
CCOc1c(Cl)cc(C=NNC(N)=S)cc1OC	.	.	7	.	.	.
COc1cc(C(=O)O/N=C2\C=CC(=O)C(C)=C2)cc(OC)c1OC	6	-2	.	-8	108*	99*
COc1ccc(C(=O)NNC(=O)c2ccccn2)cc1	-1	-12	-2	-8	104*	124*
Nc1nnnn1CC(=O)NN=Cc1ccccn1	.	.	-1	.	.	.
CC(=NNC(=O)Cn1ccc(C(F)(F)F)n1)c1ccc2c(c1)OCO2	.	.	1	.	.	.
COc1ccc(C=NNc2nc(C)cc(-c3ccccc3)n2)cc1OC	.	.	0	.	.	.
O=[N+]([O-])c1ccc(S(=O)(=O)NN=Cc2ccco2)cc1	.	.	2	.	.	.
CC1=NN(C(=O)CSCc2ccccc2)C(O)(c2ccc(Cl)cc2)C1 (stereo unspecified)	2	-2	7	-1	-1	.
COc1cc(C=NNc2nc(C)cc(=O)[nH]2)ccc1OC(=O)c1cccnc1	.	.	4	.	.	.
O=C(OCn1ncc(Br)c(Br)c1=O)c1c(F)cccc1F	-3	.	.	.	.	125*
Cc1cc[n+](-c2[nH]c(=O)sc2/C=N/NC([S-])=Nc2ccccc2)cc1	6	-1	.	-4	12	.
CN(C)c1ccc(Sc2nnc(NC(=O)Nc3ccc(Cl)cc3Cl)s2)cc1	2	3	2	14	100*	36
COc1cccc(NC(=S)NN=C2CC(C)(C)Oc3ccc(O)cc32)c1	.	.	-14	.	.	.
CC1CCCN(C2=C(Cl)C(=O)N(c3cccc(Cl)c3)C2=O)C1 (stereo unspecified)	3	1	-2	-2	35	.
Cc1cc(-c2ccccc2)n(-c2cc(N/N=C/c3ccccc3O)ncn2)n1	3	.	.	.	102*	47
CC(=NNC(=O)c1cccc(O)c1)c1ccc(NC(=O)Cc2ccccc2)cc1	.	.	6	.	.	.
CCOC(=O)c1c(-c2ccccc2)oc2ccc(O)c(CN3CCOCC3)c12	7	-1	-1	-2	109*	96*
SMILES	CTSL1 counter	UPR CHOP act	UCH37 DUB inh	UPR XBP1 act	CHOP inhibitor	CHOP confirm
O=C1C(Nc2ccc(O)cc2)=C/C(=N/S(=O)(=O)c2cccs2)c2ccccc21	.	.	.	.	108*	110*
CCn1c2ccccc2c2cc(NC(=O)CSc3nnc(-c4ccc(OC)cc4)n3N)ccc21	1	-1	-6	14	102*	43
C/C(=N\Nc1ccc([N+](=O)[O-])cc1)c1ccc(C#N)cc1	5	-1	.	0	-13	.
O=C(CC(=O)c1ccccc1O)c1cccc(F)c1	7	31	6	3	.	56
COc1ccc(-c2[nH]ncc2/C=C(/C#N)C(=O)NC2CCCCCC2)cc1	9	1	-36	3	99*	82*
O=C(COc1ccc(C(F)(F)F)cc1[N+](=O)[O-])Nc1cccc(C(F)(F)F)c1	-4	2	0	0	3	.
Cc1cccc(Nc2nc(N)c([N+](=O)[O-])c(N3CCC(C)CC3)n2)c1	3	2	3	4	104*	30
